The record followed here is ChEMBL document CHEMBL1132939, “Design and synthesis of trans-N-[4-[2-(6-cyano-1,2,3, 4-tetrahydroisoquinolin-2-yl)ethyl]cyclohexyl]-4-quinolinecarboxamide (SB-277011): A potent and selective dopamine D(3) receptor antagonist with high oral bioavailability and CNS penetration in the rat” (J Med Chem, 2000).

In one data set the target is D(3) dopamine receptor (Homo sapiens, UniProt P35462). Nature of the data set: Binding affinity for human Dopamine receptor D3 expressed in CHO cells. Format: cell-based.
The next data set has as its target D(2) dopamine receptor (Homo sapiens, UniProt P14416). Nature of the data set: Binding affinity for human Dopamine receptor D2 expressed in CHO cells. The class given is cell-based.
Data set [1] has as its target 5-hydroxytryptamine receptor 1D (Homo sapiens, UniProt P28221). Nature of the data set: Binding activity against human 5-hydroxytryptamine 1D receptor.
Data set [2] can be described thus: Compound was evaluated for Blood clearance in rat. The conditions noted are these: whole blood.
For a further data set, the target named is Cytochrome P450 2D6 (Homo sapiens, UniProt P10635). Nature of the data set: Inhibition of cytochrome P450 2D6. Format: ADME.
Data set [3] concerns the target 5-hydroxytryptamine receptor 1B (Homo sapiens, UniProt P28222). Nature of the data set: Binding activity against human 5-hydroxytryptamine 1B receptor. The method in brief:
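Radioligand competition binding to human receptor, run by a procedure described in an earlier paper. Binding curves were fitted with an iterative four-parameter logistic model to give IC50, which was then converted to pKi.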

Data set [4] can be described thus: Oral bioavailability in rat. The settings on record: in vivo.
A short description of data set [5]: Compound was evaluated for its Half life in rat. The conditions noted are these: in vivo.

D(2) dopamine receptor, sequence (P14416 whole entry): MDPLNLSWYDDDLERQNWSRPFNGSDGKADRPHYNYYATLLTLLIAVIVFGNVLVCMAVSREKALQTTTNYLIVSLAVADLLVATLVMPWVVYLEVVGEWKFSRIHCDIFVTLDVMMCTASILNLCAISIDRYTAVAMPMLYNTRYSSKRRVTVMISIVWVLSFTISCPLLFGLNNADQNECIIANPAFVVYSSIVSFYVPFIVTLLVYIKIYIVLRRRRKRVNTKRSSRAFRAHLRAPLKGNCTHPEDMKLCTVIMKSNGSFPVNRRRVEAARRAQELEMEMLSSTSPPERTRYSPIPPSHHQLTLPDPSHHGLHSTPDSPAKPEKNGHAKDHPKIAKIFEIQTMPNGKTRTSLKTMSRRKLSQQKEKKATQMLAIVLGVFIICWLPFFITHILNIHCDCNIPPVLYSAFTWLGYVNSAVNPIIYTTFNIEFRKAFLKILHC
D(3) dopamine receptor, sequence (P35462 whole entry): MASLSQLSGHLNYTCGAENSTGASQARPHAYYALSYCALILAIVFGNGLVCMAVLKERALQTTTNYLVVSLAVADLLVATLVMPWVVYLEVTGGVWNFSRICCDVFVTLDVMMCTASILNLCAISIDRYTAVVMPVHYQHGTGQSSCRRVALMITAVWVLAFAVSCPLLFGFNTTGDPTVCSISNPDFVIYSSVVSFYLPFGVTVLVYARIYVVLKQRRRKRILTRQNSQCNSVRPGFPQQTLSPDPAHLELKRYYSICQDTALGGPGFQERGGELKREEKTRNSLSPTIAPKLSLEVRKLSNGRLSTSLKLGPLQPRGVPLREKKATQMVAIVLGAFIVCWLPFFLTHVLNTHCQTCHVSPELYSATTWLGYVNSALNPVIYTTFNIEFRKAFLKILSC
5-hydroxytryptamine receptor 1B, sequence (P28222 whole entry): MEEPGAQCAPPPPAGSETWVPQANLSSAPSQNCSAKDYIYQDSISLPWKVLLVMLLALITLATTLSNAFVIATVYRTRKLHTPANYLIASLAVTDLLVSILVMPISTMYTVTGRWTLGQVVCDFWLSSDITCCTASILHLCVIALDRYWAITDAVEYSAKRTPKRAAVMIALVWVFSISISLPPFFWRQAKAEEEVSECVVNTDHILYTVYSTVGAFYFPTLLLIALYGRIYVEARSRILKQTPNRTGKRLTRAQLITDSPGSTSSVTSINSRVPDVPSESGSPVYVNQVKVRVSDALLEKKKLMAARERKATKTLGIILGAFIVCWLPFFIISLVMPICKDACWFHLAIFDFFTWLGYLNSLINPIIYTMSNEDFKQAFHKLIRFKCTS
5-hydroxytryptamine receptor 1D, sequence (P28221 whole entry): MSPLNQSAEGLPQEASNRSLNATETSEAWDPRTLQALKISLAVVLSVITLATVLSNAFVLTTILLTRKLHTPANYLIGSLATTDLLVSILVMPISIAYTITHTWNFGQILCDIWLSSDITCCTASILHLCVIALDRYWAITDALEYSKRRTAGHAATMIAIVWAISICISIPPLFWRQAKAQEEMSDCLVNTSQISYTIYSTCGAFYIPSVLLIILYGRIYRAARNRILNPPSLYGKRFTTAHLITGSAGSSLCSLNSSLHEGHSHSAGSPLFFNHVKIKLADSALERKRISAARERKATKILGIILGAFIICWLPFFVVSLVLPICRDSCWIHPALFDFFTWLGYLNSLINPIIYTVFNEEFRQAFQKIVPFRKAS
Cytochrome P450 2D6, sequence (P10635 whole entry): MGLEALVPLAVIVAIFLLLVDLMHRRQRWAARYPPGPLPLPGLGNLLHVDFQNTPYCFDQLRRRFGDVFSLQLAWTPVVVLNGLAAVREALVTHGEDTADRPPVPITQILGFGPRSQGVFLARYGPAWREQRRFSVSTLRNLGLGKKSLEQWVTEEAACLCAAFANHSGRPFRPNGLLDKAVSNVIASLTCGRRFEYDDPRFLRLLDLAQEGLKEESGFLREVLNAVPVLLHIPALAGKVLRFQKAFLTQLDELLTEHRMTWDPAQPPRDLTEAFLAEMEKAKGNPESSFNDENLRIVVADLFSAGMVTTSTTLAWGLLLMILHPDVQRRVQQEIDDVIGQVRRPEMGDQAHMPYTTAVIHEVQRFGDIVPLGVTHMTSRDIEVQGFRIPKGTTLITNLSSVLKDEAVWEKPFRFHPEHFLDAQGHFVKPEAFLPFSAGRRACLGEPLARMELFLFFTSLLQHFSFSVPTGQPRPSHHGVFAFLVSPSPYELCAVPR

For `N#Cc1ccc2c(c1)CN(CC[C@H]1CC[C@H](NC(=O)/C=C/c3c[nH]c4ccccc34)CC1)CC2`, the Ki was 3.16 nM on D(3) dopamine receptor and 126 nM at D(2) dopamine receptor.
Turning to `Cl.N#Cc1ccc2c(c1)CN(CC[C@H]1CC[C@H](NC(=O)c3cc4ccccc4[nH]3)CC1)CC2`, the Ki in data set [1] was 100 nM; in data set [3], 631 nM. In data set [2], this compound displayed a clearance of 6 mL/min/kg. For the same compound, half-maximal inhibition against Cytochrome P450 2D6 (IC50) was put at 800 nM. This compound registered a bioavailability in data set [4] of 43%. Moreover, the half-life in data set [5] was 6.3 h.
On to `N#Cc1ccc2c(c1)CCN(CC[C@H]1CC[C@H](NC(=O)c3ccc4ccccc4c3)CC1)C2`, for which the Ki in data set [1] was 100 nM; on D(3) dopamine receptor, 10 nM; in data set [3], greater than 10000 nM; at D(2) dopamine receptor, 1580 nM.
Regarding `Cl.N#Cc1ccc2c(c1)CCN(CC[C@H]1CC[C@H](NC(=O)c3cc4ccccc4[nH]3)CC1)C2`, the Ki on D(3) dopamine receptor was 15.8 nM; on D(2) dopamine receptor, 794 nM. In addition, the Inhibition on Cytochrome P450 2D6 came out at 17%.
Consider `N#Cc1ccc2c(c1)CN(CC[C@H]1CC[C@H](NC(=O)/C=C/c3ccccc3)CC1)CC2`, for which the Ki is 100 nM in data set [1], 1.26 nM at D(3) dopamine receptor, 158 nM in data set [3] and 158 nM at D(2) dopamine receptor.
On to `N#Cc1ccc2c(c1)CCN(CC[C@H]1CC[C@H](NC(=O)c3cccc4ccccc34)CC1)C2`, for which the Ki is 7.94 nM at D(3) dopamine receptor and 398 nM on D(2) dopamine receptor.
As for `CS(=O)(=O)c1cccc(/C=C/C(=O)N[C@H]2CC[C@H](CCN3CCc4cc(C#N)ccc4C3)CC2)c1.Cl`, the Ki is 3980 nM in data set [1], 5.01 nM on D(3) dopamine receptor, 6310 nM in data set [3] and 316 nM at D(2) dopamine receptor. This compound also registered a bioavailability in data set [4] of 45%.
For `N#Cc1ccc2c(c1)CCN(CC[C@H]1CC[C@H](NC(=O)/C=C/c3ccc(F)cc3)CC1)C2`, the Ki in data set [1] is 631 nM; at D(3) dopamine receptor, 3.16 nM; in data set [3] it was greater than 10000 nM; at D(2) dopamine receptor, 200 nM.
For the compound `N#Cc1ccc2c(c1)CCN(CC[C@H]1CC[C@H](NC(=O)/C=C/c3ccccc3)CC1)C2`, the Ki is 316 nM in data set [1], 3.16 nM on D(3) dopamine receptor, 1000 nM in data set [3] and 200 nM at D(2) dopamine receptor.
On to `O=C(/C=C/c1c[nH]c2ccccc12)NCCCCN1CCc2ccc(OS(=O)(=O)C(F)(F)F)cc2C1`, for which the Ki in data set [1] is 63.1 nM; in data set [3], 100 nM.
Consider `N#Cc1ccc2c(c1)CN(CCCCNC(=O)/C=C/c1c[nH]c3ccccc13)CC2`, for which the Ki in data set [1] was 251 nM; on D(3) dopamine receptor it was 12.6 nM; in data set [3] it was 158 nM; on D(2) dopamine receptor, 794 nM.
